Tests used:
[1] = Antiproliferative activity against human CNE2 cells after 48 hrs by SRB assay; assay type: functional, cell-based; settings: CNE-2, 48 h
How it was run: (§1)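 SRB assay on cells in RPMI-1640 with 2 mM glutamine, 10% FBS and penicillin/streptomycin at 37 °C and 5% CO2. Seeded at 5000 cells/well and grown 24 h, then compounds added in triplicate (DMSO 0.5% final) for 48 h. Fixed with TCA at 4 °C for 1 h, stained with SRB, dye dissolved in 10 mM Tris pH 10.4, OD read at 515 nm. IC50 from nonlinear dose-response fit; experiments run at least twice.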

A549 = assay: Antiproliferative activity against human A549 cells after 48 hrs by SRB assay; assay type: functional, cell-based; settings: A549, 48 h; how it was run: as §1
SW480 = assay: Antiproliferative activity against human SW480 cells after 48 hrs by SRB assay; assay type: functional, cell-based; settings: SW480, 48 h; how it was run: as §1
[2] = Inhibition of TNFalpha-induced NF-kappaB translocation in human A549 cells incubated at 37 degC for 30 mins by high content analysis based immunofluorescence assay; assay type: cell-based; settings: A549, 0.5 h
How it was run: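 A549 cells at 2000/well grown 24 h, then compound added in duplicate (DMSO 0.5% final) for 30 min at 37 °C. Stimulated with TNFα at 10 ng/mL final for 30 min, then fixed with 4% paraformaldehyde and permeabilized with Triton X-100. Stained with anti-p65 and DyLight 488 secondary plus Hoechst, imaged on ArrayScan. Nuclear minus cytoplasmic intensity, background-subtracted, given as % of TNFα-only control. IC50 from this; repeated at least twice.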

HepG2 = assay: Antiproliferative activity against human HepG2 cells after 48 hrs by SRB assay; assay type: functional, cell-based; settings: HepG2, 48 h; how it was run: as §1
MCF7 = assay: Antiproliferative activity against human MCF7 cells after 48 hrs by SRB assay; assay type: functional, cell-based; settings: MCF7, 48 h; how it was run: as §1
[3] = biological target: T1, RAC-alpha serine/threonine-protein kinase (Homo sapiens, UniProt P31749); assay: Inhibition of AKT1 by AKT1/PKBalpha KinEASE FP fluorescein green assay
T1 sequence (P31749 whole entry): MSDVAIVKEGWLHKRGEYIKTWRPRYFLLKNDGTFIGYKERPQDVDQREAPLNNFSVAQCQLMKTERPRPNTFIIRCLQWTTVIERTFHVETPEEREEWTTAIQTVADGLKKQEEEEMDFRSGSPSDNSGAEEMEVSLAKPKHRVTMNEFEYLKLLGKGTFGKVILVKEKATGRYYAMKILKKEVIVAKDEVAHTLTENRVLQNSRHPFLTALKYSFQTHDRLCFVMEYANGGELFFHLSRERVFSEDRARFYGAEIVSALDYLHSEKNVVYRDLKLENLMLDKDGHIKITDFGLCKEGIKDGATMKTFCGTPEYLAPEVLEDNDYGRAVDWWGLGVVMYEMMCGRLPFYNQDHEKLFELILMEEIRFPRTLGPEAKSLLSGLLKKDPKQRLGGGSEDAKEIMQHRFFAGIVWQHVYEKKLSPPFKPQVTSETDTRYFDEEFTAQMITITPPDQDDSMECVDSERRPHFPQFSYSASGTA
How it was run: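 Kinase reaction with Akt1 enzyme (amount giving 70% activity) and STK Substrate 3 (10 µM final) in 50 mM HEPES pH 7.2, 0.01% BSA, 5 mM MgCl2, 1 mM DTT, preincubated with compound 10 min at 25 °C. ATP (100 µM final) starts reaction, run 1 h at 25 °C. Stopped with phospho-STK tracer plus antibody, 6 h, then FP read (ex 470/em 530 nm). IC50 by nonlinear fit; triplicates, repeated twice.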

[4] = biological target: T1, RAC-alpha serine/threonine-protein kinase; assay: Inhibition of AKT1-mediated GSK3beta phosphorylation in human A549 cells incubated for 12 hrs by Western blot; assay type: cell-based
How it was run: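 A549 cells grown to 70% confluence, exposed 12 h to compound at 0.125–1.0 µM. Lysed in NP-40 buffer with protease inhibitors, then equal protein run on 10% SDS-PAGE and transferred to PVDF. Probed with anti-phospho-GSK3β (S9) at 1:1000 overnight at 4 °C, then HRP secondary at 1:5000.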

Structure (SMILES)	IC50 [1]	IC50 (A549)	IC50 (SW480)	IC50 [2]	IC50 (HepG2)	IC50 (MCF7)	IC50 [3]	inhibition [4]
COc1ccc(/C=C/C(=O)C(=Cc2ccc(O)c(F)c2)C(=O)/C=C/c2ccc(OC)cc2OC)c(OC)c1	2830 nM	2070 nM	3350 nM	23000 nM	1760 nM	5450 nM	–	–
COc1cccc(/C=C/C(=O)/C=C(O)/C=C/c2cccc(OC)c2OC)c1OC	12800 nM	11500 nM	12000 nM	> 50000 nM	12900 nM	> 50000 nM	–	–
COc1cc(C=C(C(=O)/C=C/c2cccc(OC)c2OC)C(=O)/C=C/c2cccc(OC)c2OC)cc(Br)c1O	220 nM	200 nM	260 nM	5530 nM	240 nM	360 nM	–	–
COc1cccc(/C=C/C(=O)C(=Cc2cc(OC)c(OC)c(OC)c2)C(=O)/C=C/c2cccc(OC)c2OC)c1OC	400 nM	230 nM	650 nM	1320 nM	220 nM	840 nM	–	–
COc1ccc(OC)c(/C=C/C(=O)C(=Cc2cc(Br)c(O)c(OC)c2)C(=O)/C=C/c2cc(OC)ccc2OC)c1	420 nM	220 nM	490 nM	4190 nM	280 nM	580 nM	5020 nM	–
COc1ccc(/C=C/C(=O)C(=Cc2ccc(OC)c(O)c2)C(=O)/C=C/c2ccc(OC)cc2OC)c(OC)c1	760 nM	380 nM	1370 nM	12300 nM	390 nM	1600 nM	1660 nM	–
COc1cccc(/C=C/C(=O)C(=Cc2ccc(O)c(F)c2)C(=O)/C=C/c2cccc(OC)c2OC)c1OC	260 nM	200 nM	330 nM	5250 nM	220 nM	300 nM	–	–
COc1cc(C=C(C(=O)/C=C/c2cccc(OC)c2OC)C(=O)/C=C/c2cccc(OC)c2OC)ccc1O	280 nM	130 nM	430 nM	1710 nM	200 nM	480 nM	810 nM	Dose-dependent effect
COc1cc(OC)c(/C=C/C(=O)/C=C(O)/C=C/c2c(OC)cc(OC)cc2OC)c(OC)c1	> 50000 nM	> 50000 nM	> 50000 nM	> 50000 nM	16500 nM	> 50000 nM	–	–
COc1cc(OC)c(/C=C/C(=O)C(=Cc2ccc(O)c(OC)c2)C(=O)/C=C/c2c(OC)cc(OC)cc2OC)c(OC)c1	1350 nM	580 nM	1490 nM	> 50000 nM	670 nM	1880 nM	–	–
COc1ccc(/C=C/C(=O)C(=Cc2ccc(O)c(OC)c2)C(=O)/C=C/c2ccc(OC)cc2OC)c(OC)c1	970 nM	590 nM	1520 nM	10400 nM	510 nM	2140 nM	–	–
COc1ccc(/C=C/C(=O)C(=Cc2cc(Br)c(O)c(OC)c2)C(=O)/C=C/c2ccc(OC)cc2OC)c(OC)c1	1780 nM	1090 nM	1480 nM	> 50000 nM	1190 nM	2600 nM	–	–
COc1ccc(OC)c(/C=C/C(=O)C(=Cc2cc(OC)c(O)c(OC)c2)C(=O)/C=C/c2cc(OC)ccc2OC)c1	450 nM	190 nM	500 nM	950 nM	210 nM	430 nM	–	–
COc1cc(OC)c(/C=C/C(=O)C(=Cc2cc(Br)c(O)c(OC)c2)C(=O)/C=C/c2c(OC)cc(OC)cc2OC)c(OC)c1	1320 nM	730 nM	1450 nM	> 50000 nM	660 nM	1460 nM	–	–
COc1cc(C=C(C(=O)/C=C/c2cccc(OC)c2OC)C(=O)/C=C/c2cccc(OC)c2OC)cc(OC)c1O	300 nM	240 nM	420 nM	2620 nM	210 nM	460 nM	–	–
COc1cccc(C=C(C(=O)/C=C/c2cccc(OC)c2OC)C(=O)/C=C/c2cccc(OC)c2OC)c1OC	400 nM	320 nM	590 nM	2390 nM	230 nM	520 nM	–	–

Structure (SMILES)	IC50 [1]	IC50 (A549)	IC50 (SW480)	IC50 [2]	IC50 (HepG2)	IC50 (MCF7)	IC50 [3]	inhibition [4]
COc1cc(/C=C/C(=O)CC(=O)/C=C/c2ccc(O)c(OC)c2)ccc1O [CURCUMIN]	5760 nM	11600 nM	10200 nM	21400 nM	20700 nM	15700 nM	–	–
COc1ccc(/C=C/C(=O)/C=C(O)/C=C/c2ccc(OC)cc2OC)c(OC)c1	> 50000 nM	44700 nM	> 50000 nM	> 50000 nM	10400 nM	> 50000 nM	–	–
COc1ccc(OC)c(/C=C/C(=O)C(=Cc2ccc(O)c(F)c2)C(=O)/C=C/c2cc(OC)ccc2OC)c1	380 nM	220 nM	510 nM	3010 nM	220 nM	460 nM	–	–
COc1cc(OC)c(C=C(C(=O)/C=C/c2cccc(OC)c2OC)C(=O)/C=C/c2cccc(OC)c2OC)c(OC)c1	630 nM	630 nM	840 nM	> 50000 nM	300 nM	720 nM	–	–
COc1ccc(OC)c(/C=C/C(=O)C(=Cc2ccc(OC)c(O)c2)C(=O)/C=C/c2cc(OC)ccc2OC)c1	730 nM	390 nM	1120 nM	1780 nM	470 nM	990 nM	–	–
COc1ccc(C=C(C(=O)/C=C/c2cccc(OC)c2OC)C(=O)/C=C/c2cccc(OC)c2OC)cc1OC	280 nM	170 nM	410 nM	1670 nM	200 nM	560 nM	–	–
COc1cccc(/C=C/C(=O)C(=Cc2ccc(OC)c(OC)c2OC)C(=O)/C=C/c2cccc(OC)c2OC)c1OC	410 nM	260 nM	560 nM	1630 nM	240 nM	380 nM	–	–
COc1ccc(C=C(C(=O)/C=C/c2cccc(OC)c2OC)C(=O)/C=C/c2cccc(OC)c2OC)cc1O	220 nM	270 nM	320 nM	1260 nM	270 nM	310 nM	–	–
COc1ccc(OC)c(/C=C/C(=O)C(=Cc2ccc(O)c(OC)c2)C(=O)/C=C/c2cc(OC)ccc2OC)c1	340 nM	190 nM	410 nM	2650 nM	340 nM	400 nM	–	–
COc1cc(OC)c(/C=C/C(=O)C(=Cc2ccc(O)c(F)c2)C(=O)/C=C/c2c(OC)cc(OC)cc2OC)c(OC)c1	1580 nM	1060 nM	1950 nM	> 50000 nM	810 nM	3180 nM	–	–
COc1ccc(OC)c(/C=C/C(=O)C(=Cc2ccc(OC)c(OC)c2)C(=O)/C=C/c2cc(OC)ccc2OC)c1	550 nM	400 nM	560 nM	14400 nM	260 nM	850 nM	–	–
COc1ccc(OC)c(/C=C/C(=O)/C=C(O)/C=C/c2cc(OC)ccc2OC)c1	14700 nM	16300 nM	15600 nM	> 50000 nM	5560 nM	> 50000 nM	–	–
COc1cc(OC)c(/C=C/C(=O)C(=Cc2cc(OC)c(O)c(OC)c2)C(=O)/C=C/c2c(OC)cc(OC)cc2OC)c(OC)c1	680 nM	340 nM	980 nM	> 50000 nM	510 nM	1030 nM	–	–
COc1cccc(/C=C/C(=O)C(=Cc2ccc(F)cc2)C(=O)/C=C/c2cccc(OC)c2OC)c1OC	610 nM	340 nM	1040 nM	1720 nM	580 nM	1830 nM	–	–
COc1ccc(/C=C/C(=O)C(=Cc2cc(OC)c(O)c(OC)c2)C(=O)/C=C/c2ccc(OC)cc2OC)c(OC)c1	850 nM	300 nM	850 nM	3930 nM	320 nM	970 nM	–	–

From ChEMBL document CHEMBL2062524, “Synthesis, cytotoxicity of new 4-arylidene curcumin analogues and their multi-functions in inhibition of both NF-κB and Akt signalling” (Eur J Med Chem, 2012)
